Experimental data from ChEMBL document CHEMBL1127433, “N6-substituted adenosine receptor agonists. Synthesis and pharmacological activity as potent antinociceptive agents” (J Med Chem, 1994).
pKi: −log10 of the molar value. The source made the active and inactive calls. No cut-off for these calls is given here.

How the values were obtained:
[1] = target: T1, Adenosine receptor A1 (Rattus norvegicus) (UniProt P25099); experiment: Percent displacement from adenosine A1 receptor at 10e-5 M in rat brain membrane in vitro.; format: cell membranes
T1 sequence (whole entry): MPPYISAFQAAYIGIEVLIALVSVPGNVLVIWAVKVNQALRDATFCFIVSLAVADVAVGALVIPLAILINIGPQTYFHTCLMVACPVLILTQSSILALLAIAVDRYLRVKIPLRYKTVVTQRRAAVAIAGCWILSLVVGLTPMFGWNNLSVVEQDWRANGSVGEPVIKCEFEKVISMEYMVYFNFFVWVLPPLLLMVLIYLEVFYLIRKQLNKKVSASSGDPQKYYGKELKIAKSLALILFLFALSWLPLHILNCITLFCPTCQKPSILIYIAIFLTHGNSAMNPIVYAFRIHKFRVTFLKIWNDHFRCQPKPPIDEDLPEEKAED

Mus musculus [2] = experiment: Effective dose of compound for phenylbenzoquinone-Induced writhing in mice after peroral administration expressed as analgesic activity; Not calculated; format: functional; conditions: po
In short: (§1)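 Mice dosed orally (0.5 mL/20 g); 1 h later given 0.02% phenylbenzoquinone in hydroalcoholic solution ip (0.20-0.24 mL). Writhings and stretches counted from minute 5 to minute 10. Six animals per group. Inhibition taken against the control mean; ED50 (50% decrease) by linear regression.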

[3] = target: T2, Adenosine A2 receptor (Rattus norvegicus) (UniProt P29276+P30543); experiment: Percent displacement from adenosine A2 receptor at 10e-5 M in rat striatal membrane in vitro.; format: cell membranes
[4] = target: T2, Adenosine A2 receptor (Rattus norvegicus); experiment: Percent displacement from adenosine A2 receptor at 10e-7 M in rat striatal membrane in vitro.; format: cell membranes; conditions: Striatum
Adenosine A2 receptor = Adenosine A2 receptor (Rattus norvegicus, UniProt P29276+P30543); experiment: Binding affinity for adenosine A2 receptor in vitro using rat striatal membrane.; format: cell membranes
In short: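 Rat striatal membranes in 50 mM Tris-HCl, 10 mM MgCl2, pH 7.7, adenosine deaminase treated (1 U/mL, 30 min). Incubated with [3H]NECA (4 nM, 50 μL) plus 0.11 μM cyclopentyladenosine and competitor for 60 min at 25 °C. Nonspecific binding defined with 5 μM NECA. GF/B filtration, scintillation counting, triplicate. IC50 from log-logit regression, Ki via Cheng-Prusoff, one experiment.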

[5] = target: T1, Adenosine receptor A1 (Rattus norvegicus); experiment: Percent displacement from adenosine A1 receptor at 10e-7 M in rat brain membrane in vitro.; format: cell membranes
Adenosine receptor A1 [6] = target: T3, Adenosine receptor A1 (Rattus norvegicus, UniProt P25099); experiment: Binding affinity for adenosine A1 receptor in vitro using rat brain membranes.; format: cell membranes
T3 sequence (P25099 whole entry): T1 sequence (whole entry)
In short: (§2)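 Whole rat brain membranes, homogenized in 50 mM Tris-HCl pH 7.4 and spun at 1090g then 48000g, pretreated with adenosine deaminase 1 U/mL for 30 min. Nonspecific binding defined with 10 μM PIA. Separated by GF/B filtration and scintillation counted, in triplicate. IC50 from log-logit regression, Ki via Cheng-Prusoff, one experiment.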

Mus musculus [7] = experiment: Effective dose of compound for phenylbenzoquinone-Induced writhing in mice after peroral administration expressed as analgesic activity; Inactive; format: functional, organism-based; in short: as §1
Mus musculus [8] = experiment: Effective dose of compound for phenylbenzoquinone-Induced writhing in mice after peroral administration expressed as analgesic activity; Not dose dependent; format: functional; conditions: po; in short: as §1
Adenosine receptor A1 [9] = target: T3, Adenosine receptor A1; experiment: Binding affinity for adenosine A1 receptor in rat brain membrane; format: cell membranes
In short: as §2, with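 “U/mL for 30 min. Incubated with 2.5 nM [3H]PIA and competitor at 20 °C” for “U/mL”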

Mus musculus [10] = experiment: Effective dose for phenylbenzoquinone-induced writhing in mice after peroral administration expressed as analgesic activity.; format: functional; conditions: po; in short: as §1

SMILES | Displacement [1] [%] | ED50 (Mus musculus [2]) [mg/kg] | Displacement [3] [%] | Displacement [4] [%] | Ki (Adenosine A2 receptor) [nM] | Displacement [5] [%] | pKi (Adenosine receptor A1 [6]) | ED50 (Mus musculus [7]) | ED50 (Mus musculus [8]) [mg/kg] | pKi (Adenosine receptor A1 [9]) | ED50 (Mus musculus [10]) [mg/kg]
O=C(NC1CC1)[C@H]1O[C@@H](n2cnc3c(NCCc4cn(Cc5cccc([N+](=O)[O-])c5)c5ccccc45)ncnc32)[C@H](O)[C@@H]1O | 100 | < 10 | 99 | 46 | 182 | 63 | 7.54 | – | – | – | –
O=C(NC1CC1)[C@H]1OC(n2cnc3c(NCCc4cn(Cc5ccc(Cl)cc5)c5ccc(Cl)cc45)ncnc32)[C@H](O)[C@@H]1O (stereo partly specified) | 100 | – | 79 | 23 | – | 49 | – | inactive | – | – | –
C#CCn1cc(CCNc2ncnc3c2ncn3C2O[C@H](C(=O)NC3CC3)[C@@H](O)[C@H]2O)c2ccccc21 (stereo partly specified) | 95 | – | 83 | 25 | – | 64 | – | – | < 10 | – | –
CSc1ccc2c(c1)c(CCNc1ncnc3c1ncn3C1O[C@H](C(=O)NC3CC3)[C@@H](O)[C@H]1O)cn2Cc1cc(C)ccc1C (stereo partly specified) | 82 | – | 76 | 8 | – | 13 | – | – | > 10 | – | –
O=C(NC1CC1)[C@H]1O[C@@H](n2cnc3c(NCCc4c[nH]c5ccccc45)ncnc32)[C@H](O)[C@@H]1O | 100 | – | 68 | 29 | 560 | 91 | – | – | – | 8.10 | 34.9
Cc1ccc(Cn2cc(CCNc3ncnc4c3ncn4C3O[C@H](C(=O)NC4CC4)[C@@H](O)[C@H]3O)c3ccccc32)cc1C (stereo partly specified) | 96 | – | 83 | 13 | 820 | 29 | 6.80 | – | > 30 | – | –
CN(C)CCn1cc(CCNc2ncnc3c2ncn3C2O[C@H](C(=O)NC3CC3)[C@@H](O)[C@H]2O)c2ccccc21 (stereo partly specified) | 100 | – | 95 | 51 | – | 83 | – | – | > 60 | – | –
Cc1ccc(C)c(Cn2c(-c3ccccc3)c(CCNc3ncnc4c3ncn4C3O[C@H](C(=O)NC4CC4)[C@@H](O)[C@H]3O)c3ccccc32)c1 (stereo partly specified) | 31 | – | 23 | 0 | – | 6 | – | – | > 30 | – | –
Cc1ccc(Cn2cc(CCNc3ncnc4c3ncn4C3O[C@H](C(=O)NC4CC4)[C@@H](O)[C@H]3O)c3ccccc32)cc1 (stereo partly specified) | 97 | – | 89 | 21 | 340 | 37 | 6.89 | – | < 3 | – | –
O=C(NC1CC1)[C@H]1OC(n2cnc3c(NCCc4cn(Cc5ccc(Cl)c(Cl)c5)c5ccccc45)ncnc32)[C@H](O)[C@@H]1O (stereo partly specified) | 100 | – | 81 | 24 | 1400 | 52 | 6.85 | – | > 30 | – | –
O=C(NC1CC1)[C@H]1O[C@@H](n2cnc3c(NCCc4cn(Cc5cccc6ccccc56)c5ccccc45)ncnc32)[C@H](O)[C@@H]1O | 93 | – | 76 | 8 | 1400 | 20 | – | – | – | 6.43 | 2.4
O=C(NC1CC1)[C@H]1OC(n2cnc3c(NCCc4cn(CC5CC5)c5ccccc45)ncnc32)[C@H](O)[C@@H]1O (stereo partly specified) | 97 | – | 87 | 25 | 190 | 45 | 7.17 | – | > 10 | – | –
OC[C@H]1OC(n2cnc3c(NCCc4cn(Cc5ccccc5)c5ccccc45)ncnc32)[C@H](O)[C@@H]1O (stereo partly specified) | 100 | – | 95 | 30 | 250 | 67 | 7.30 | – | > 30 | – | –
O=C(NC1CC1)[C@H]1OC(n2cnc3c(NCCc4cn(Cc5ccc(Br)cc5F)c5ccccc45)ncnc32)[C@H](O)[C@@H]1O (stereo partly specified) | 96 | – | 92 | 23 | – | 40 | – | inactive | – | – | –
COCCNC(=O)[C@H]1O[C@@H](n2cnc3c(NCCc4cn(Cc5ccc(Cl)cc5)c5ccccc45)ncnc32)[C@H](O)[C@@H]1O | 90 | – | 36 | 0 | > 10000 | 13 | 6.05 | inactive | – | – | –
CCNC(=O)[C@H]1OC(n2cnc3c(NCCc4cn(Cc5cc(C)ccc5C)c5ccccc45)ncnc32)[C@H](O)[C@@H]1O (stereo partly specified) | 92 | – | 86 | 12 | 660 | 38 | 6.80 | – | < 2 | – | –
CC(C)(CO)NC(=O)[C@H]1OC(n2cnc3c(NCCc4cn(Cc5ccc(Cl)cc5)c5ccccc45)ncnc32)[C@H](O)[C@@H]1O (stereo partly specified) | 79 | – | 50 | 0 | – | 5 | – | inactive | – | – | –
O=C(NC1CC1)[C@H]1O[C@@H](n2cnc3c(NCCc4cn(Cc5cccnc5)c5ccccc45)ncnc32)[C@H](O)[C@@H]1O | 97 | – | 98 | 30 | 183 | 78 | 7.59 | – | > 30 | – | –
O=C(NC1CC1)[C@H]1OC(n2cnc3c(NCCc4cn(CCN5CCCCC5)c5ccccc45)ncnc32)[C@H](O)[C@@H]1O (stereo partly specified) | 99 | – | 96 | 44 | 120 | 90 | 8.08 | – | – | – | 7.3
Cc1ccc(C)c(Cn2cc(C(C)CNc3ncnc4c3ncn4[C@@H]3O[C@H](C(=O)NC4CC4)[C@@H](O)[C@H]3O)c3ccccc32)c1 (stereo partly specified) | 97 | – | 61 | 0 | 2500 | 28 | 6.70 | – | – | – | 0.9
